Biological target: Muscarinic acetylcholine receptor M5 (Rattus norvegicus) (UniProt P08911)
Assay: potentiation of ACh response at rat M5 – CHO cells, Fluo-4 calcium mobilization, selectivity assay, dose response (AID 588752)
Settings: Fluo-4, ACh EC20, at 30 µM (top of the series); percent of ACh max: at the top concentration; call rule not given here
In short: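 Technique: kinetic Fluo-4 AM fluorescence of intracellular calcium mobilization / System: rat M5 stable CHO cell line / Schedule: 144 s compound pre-incubation, 86 s to EC80, 37 °C / Reagent: acetylcholine at EC20, then acetylcholine at EC80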

Sequence of Muscarinic acetylcholine receptor M5 (Rattus norvegicus) (P08911 whole entry, looked up): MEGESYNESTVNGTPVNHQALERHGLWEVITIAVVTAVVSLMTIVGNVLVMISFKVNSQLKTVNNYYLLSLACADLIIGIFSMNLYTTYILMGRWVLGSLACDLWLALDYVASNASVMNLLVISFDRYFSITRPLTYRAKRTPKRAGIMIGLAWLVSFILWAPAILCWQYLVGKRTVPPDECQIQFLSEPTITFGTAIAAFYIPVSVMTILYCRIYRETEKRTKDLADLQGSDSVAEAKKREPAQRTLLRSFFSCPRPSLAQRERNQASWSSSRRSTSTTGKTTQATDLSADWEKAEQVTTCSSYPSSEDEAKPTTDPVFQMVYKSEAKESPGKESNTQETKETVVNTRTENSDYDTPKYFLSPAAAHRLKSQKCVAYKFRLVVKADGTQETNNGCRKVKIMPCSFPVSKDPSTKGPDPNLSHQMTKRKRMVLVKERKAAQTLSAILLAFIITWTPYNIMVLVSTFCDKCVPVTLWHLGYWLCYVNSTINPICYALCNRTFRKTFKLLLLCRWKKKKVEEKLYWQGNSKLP

Percent of ACh max, inactive:
Cc1nc2sc(C(=O)NC3CC3)c(N)c2c(C)c1Cl 17.9
Cc1nc2sc(C(=O)NCCc3ccncc3)c(N)c2c(C)c1Cl 19.3
Cc1nc2sc(C(=O)NCc3ccc4c(c3)OCO4)c(N)c2c(C)c1Cl 18.1 [Fluo-4, ACh EC20, at 36.8 µM]
Cc1nc2sc(C(=O)NCc3cccnc3)c(N)c2c(C)c1Cl 15.4 [Fluo-4, ACh EC20, at 45.3 µM]
Cc1nc2sc(C(=O)NCc3ccncc3)c(N)c2c(C)c1Cl 12 [Fluo-4, ACh EC20, at 45.3 µM]
Cc1nc2sc(C(=O)NCc3ccccc3)c(N)c2c(C)c1Cl 17.9 [Fluo-4, ACh EC20, at 37.4 µM]
Cc1nc2sc(C(=O)NCc3nccs3)c(N)c2c(C)c1Cl 18.3
Cc1nc2sc(C(=O)NCc3cccc(F)c3F)c(N)c2c(C)c1Cl 16.2
Cc1nc2sc(C(=O)NCc3ccncn3)c(N)c2c(C)c1Cl 15.2

From PubChem BioAssay AID588752 (Vanderbilt Specialized Chemistry Center, 2011)
